Calls of active or inactive are those of the source. The calls are words filed in the database; no cut-off is given here.
Experiments:
[1] = Myocardial activity in Wistar-Kyoto rat left atrium exposed to electrical stimulation driven at 2 Hz assessed as muscle contraction at 10 uM relative to untreated control; assay type: functional, Muscle tissue
Outline: (§1)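 Left atrial and right ventricular strips from male Wistar-Kyoto rats, electrically driven, in Tyrode's solution gassed with CO2−O2 (1:19) at 36 ± 0.2 °C. Optimal preload 0.5−1.0 g for maximal developed tension. Contraction recorded by force displacement transducer and expressed as % of the pre-treatment control. Means from four to five experiments.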

[2] = Myocardial activity in Wistar-Kyoto rat right ventricle exposed to electrical stimulation driven at 2 Hz assessed as muscle contraction at 3 uM relative to untreated control; assay type: functional, Muscle tissue; outline: as §1
Heart [3] = experiment: Myocardial activity in Wistar-Kyoto rat heart assessed as heart rate level at 3 uM relative to untreated control; assay type: functional
Outline: (§2)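 Right atria from male Wistar-Kyoto rat hearts in an organ bath of Tyrode's solution gassed with CO2−O2 (1:19) at 36 ± 0.2 °C. Spontaneous beating rate recorded and expressed as % of the pre-treatment control. Means from four to five experiments.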

Heart [4] = experiment: Myocardial activity in Wistar-Kyoto rat heart assessed as heart rate level at 30 uM relative to untreated control; assay type: functional; outline: as §2
[5] = Myocardial activity in Wistar-Kyoto rat left atrium exposed to electrical stimulation driven at 2 Hz assessed as muscle contraction at 3 uM relative to untreated control; assay type: functional, Muscle tissue; outline: as §1
[6] = Myocardial activity in Wistar-Kyoto rat right atrium exposed to electrical stimulation driven at 2 Hz assessed as muscle contraction at 10 uM relative to untreated control; assay type: functional, Muscle tissue
Heart [7] = experiment: Myocardial activity in Wistar-Kyoto rat heart assessed as heart rate level at 10 uM relative to untreated control; assay type: functional; outline: as §2
[8] = Myocardial activity in Wistar-Kyoto rat right atrium exposed to electrical stimulation driven at 2 Hz assessed as muscle contraction at 3 uM relative to untreated control; assay type: functional, Muscle tissue
[9] = Myocardial activity in Wistar-Kyoto rat right ventricle exposed to electrical stimulation driven at 2 Hz assessed as muscle contraction at 10 uM relative to untreated control; assay type: functional, Muscle tissue; outline: as §1
[10] = Myocardial activity in Wistar-Kyoto rat left atrium exposed to electrical stimulation driven at 2 Hz assessed as muscle contraction at 30 uM relative to untreated control; assay type: functional, Muscle tissue; outline: as §1
[11] = Myocardial activity in Wistar-Kyoto rat right ventricle exposed to electrical stimulation driven at 2 Hz assessed as muscle contraction at 30 uM relative to untreated control; assay type: functional, Muscle tissue; outline: as §1
[12] = Myocardial activity in Wistar-Kyoto rat right atrium exposed to electrical stimulation driven at 2 Hz assessed as muscle contraction at 30 uM relative to untreated control; assay type: functional, Muscle tissue
Rattus norvegicus [13] = organism: Rattus norvegicus; experiment: Positive inotropic effect in Wistar-Kyoto rat left atrium exposed to electrical stimulation driven at 2 Hz assessed as muscle contraction at 3 to 30 uM in presence of 3 uM atenolol relative to untreated control; assay type: functional, tissue-based; conditions: Cardiac atrium
Rattus norvegicus [14] = organism: Rattus norvegicus; experiment: Positive inotropic effect in Wistar-Kyoto rat left atrium exposed to electrical stimulation driven at 2 Hz assessed as muscle contraction at 3 to 30 uM in presence of 1 uM prazosin relative to untreated control; assay type: functional, tissue-based; conditions: Cardiac atrium
Rattus norvegicus [15] = organism: Rattus norvegicus; experiment: Positive inotropic effect in Wistar-Kyoto rat left atrium exposed to electrical stimulation driven at 2 Hz assessed as muscle contraction at 3 to 30 uM in presence of 1 uM verapamil relative to untreated control; assay type: functional, tissue-based; conditions: Cardiac atrium

Structure (SMILES)	Activity [1] [%]	Activity [2] [%]	Activity (Heart [3]) [%]	Activity (Heart [4]) [%]	Activity [5] [%]	Activity [6] [%]	Activity (Heart [7]) [%]	Activity [8] [%]	Activity [9] [%]	Activity [10] [%]	Activity [11] [%]	Activity [12] [%]	Activity (Rattus norvegicus [13])	Activity (Rattus norvegicus [14])	Activity (Rattus norvegicus [15])
COc1cc2c(cc1OC)-c1c(O)c(OC)cc3c1[C@H](C2)NCC3	93	102	91	61	94	99	78	99	96	89	90	117			
COc1cc2c(cc1OC)-c1c(O)c(OC)cc3c1[C@H](C2)N(C)CC3	180	125	92	82	110	140	86	104	154	243	163	180	Active	Active	Active
CCCN1CCc2cc(OC)c(O)c3c2[C@@H]1Cc1cc(OC)c(OC)cc1-3	90	95	91	61	99	103	80	103	85	74	75	103			
COc1cc2c(cc1OC)-c1c(O)c(OC)cc3c1[C@@H](C2)N(C)CC3	103	93	92	69	106	121	85	106	80	100	72	129			
CCN1CCc2cc(OC)c(O)c3c2[C@@H]1Cc1cc(OC)c(OC)cc1-3	122	100	97	84	105	127	97	93	108	131	111	162			
COc1cc2c(cc1OC)-c1c(O)c(OC)cc3c1[C@@H](C2)NCC3	104	108	100	79	103	103	96	101	111	105	120	105			
CCCN1CCc2cc(OC)c(O)c3c2[C@H]1Cc1cc(OC)c(OC)cc1-3	105	100	88	68	101	131	79	121	100	99	96	141			

From ChEMBL document CHEMBL2331165, “Semisynthesis and myocardial activity of thaliporphine N-homologues” (2013)
